How the values were obtained:
[1] = target: Sodium-dependent serotonin transporter (Rattus norvegicus, UniProt P31652); test: Displacement of [3H]-5-HT from rat SERT
[2] = Displacement of [3H]-5-HT from calf 5HT1D receptor; set-up: species or system Bos taurus
[3] = target: T1, 5-hydroxytryptamine receptor 2C (Homo sapiens, UniProt P28335); test: Displacement of [3H]-mesulergine from human 5HT2C receptor
T1 sequence (P28335 whole entry): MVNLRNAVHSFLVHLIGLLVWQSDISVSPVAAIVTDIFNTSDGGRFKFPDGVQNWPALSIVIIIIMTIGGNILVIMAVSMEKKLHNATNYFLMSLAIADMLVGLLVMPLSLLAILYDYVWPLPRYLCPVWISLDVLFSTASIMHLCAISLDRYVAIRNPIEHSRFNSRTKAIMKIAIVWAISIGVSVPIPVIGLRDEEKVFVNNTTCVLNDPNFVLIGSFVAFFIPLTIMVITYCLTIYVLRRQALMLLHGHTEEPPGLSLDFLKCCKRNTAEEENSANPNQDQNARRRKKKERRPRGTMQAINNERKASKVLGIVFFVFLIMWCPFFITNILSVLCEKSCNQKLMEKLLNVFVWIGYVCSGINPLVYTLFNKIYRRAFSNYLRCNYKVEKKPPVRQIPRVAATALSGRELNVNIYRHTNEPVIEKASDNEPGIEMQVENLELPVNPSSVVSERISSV

[4] = target: T2, 5-hydroxytryptamine receptor 1A (Rattus norvegicus, UniProt P19327); test: Displacement of [3H]-8-OH-DPAT from rat 5HT1A receptor
T2 sequence (P19327 whole entry): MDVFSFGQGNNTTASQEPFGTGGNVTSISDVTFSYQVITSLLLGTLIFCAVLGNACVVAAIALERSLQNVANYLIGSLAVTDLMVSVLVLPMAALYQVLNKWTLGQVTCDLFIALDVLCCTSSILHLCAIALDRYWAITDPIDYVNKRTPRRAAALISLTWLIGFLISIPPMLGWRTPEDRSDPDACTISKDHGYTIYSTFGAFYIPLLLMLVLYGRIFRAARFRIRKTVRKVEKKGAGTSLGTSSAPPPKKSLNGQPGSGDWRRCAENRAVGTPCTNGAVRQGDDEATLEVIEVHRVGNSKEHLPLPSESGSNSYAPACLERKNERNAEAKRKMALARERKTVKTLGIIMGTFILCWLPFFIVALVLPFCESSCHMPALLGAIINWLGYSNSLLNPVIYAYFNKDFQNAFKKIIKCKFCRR

[5] = target: T3, 5-hydroxytryptamine receptor 6 (Homo sapiens, UniProt P50406); test: Displacement of [3H]LSD from human 5HT6 receptor expressed in HEK cell membranes after 1 hr by liquid scintillation counting analysis; set-up: species or system HEK293
T3 sequence (P50406 whole entry): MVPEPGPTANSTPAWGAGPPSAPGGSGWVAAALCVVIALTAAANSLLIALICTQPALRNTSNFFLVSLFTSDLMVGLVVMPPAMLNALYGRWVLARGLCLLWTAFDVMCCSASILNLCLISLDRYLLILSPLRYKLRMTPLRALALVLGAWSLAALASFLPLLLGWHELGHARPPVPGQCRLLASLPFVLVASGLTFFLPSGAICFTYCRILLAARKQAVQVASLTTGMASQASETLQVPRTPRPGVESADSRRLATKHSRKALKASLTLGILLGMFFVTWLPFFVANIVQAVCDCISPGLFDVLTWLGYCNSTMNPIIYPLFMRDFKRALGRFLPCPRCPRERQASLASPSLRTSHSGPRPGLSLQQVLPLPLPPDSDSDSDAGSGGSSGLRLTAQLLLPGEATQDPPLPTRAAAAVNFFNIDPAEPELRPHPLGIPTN
How it was run: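 Compounds were made up as 1 mM DMSO stocks and diluted in 20 mM HEPES, 0.1% ascorbic acid, pH 7.4. They were incubated 1 h at 37 °C with [3H]LSD (1 nM final) and membranes (23 µg protein) from HEK cells expressing human 5-HT6. Binding was stopped by filtration through GF/B filters presoaked in 0.1% polyethyleneimine, with three buffer washes, then counted by liquid scintillation. Single determination.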

[6] = target: 5-hydroxytryptamine receptor 2A (Homo sapiens, UniProt P28223); test: Displacement of [3H]-ketanserin from human 5HT2A receptor
Chain of 5-hydroxytryptamine receptor 2A (P28223 whole entry): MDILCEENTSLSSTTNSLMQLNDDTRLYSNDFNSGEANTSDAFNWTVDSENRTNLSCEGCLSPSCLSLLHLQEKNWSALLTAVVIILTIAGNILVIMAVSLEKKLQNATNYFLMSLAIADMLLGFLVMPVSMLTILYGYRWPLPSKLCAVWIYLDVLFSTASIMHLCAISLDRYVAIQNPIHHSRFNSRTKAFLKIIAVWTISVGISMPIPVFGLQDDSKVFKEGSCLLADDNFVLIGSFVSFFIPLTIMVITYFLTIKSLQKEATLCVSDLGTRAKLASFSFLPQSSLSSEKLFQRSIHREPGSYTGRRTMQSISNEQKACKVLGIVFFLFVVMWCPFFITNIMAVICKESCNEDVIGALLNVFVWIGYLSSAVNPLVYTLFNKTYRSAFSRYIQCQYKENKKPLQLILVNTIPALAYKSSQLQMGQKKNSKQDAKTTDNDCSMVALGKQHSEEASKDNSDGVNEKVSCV

[7] = target: 5-hydroxytryptamine receptor 7 (Homo sapiens, UniProt P34969); test: Displacement of [3H]LSD from human 5HT7 receptor
Chain of 5-hydroxytryptamine receptor 7 (P34969 whole entry): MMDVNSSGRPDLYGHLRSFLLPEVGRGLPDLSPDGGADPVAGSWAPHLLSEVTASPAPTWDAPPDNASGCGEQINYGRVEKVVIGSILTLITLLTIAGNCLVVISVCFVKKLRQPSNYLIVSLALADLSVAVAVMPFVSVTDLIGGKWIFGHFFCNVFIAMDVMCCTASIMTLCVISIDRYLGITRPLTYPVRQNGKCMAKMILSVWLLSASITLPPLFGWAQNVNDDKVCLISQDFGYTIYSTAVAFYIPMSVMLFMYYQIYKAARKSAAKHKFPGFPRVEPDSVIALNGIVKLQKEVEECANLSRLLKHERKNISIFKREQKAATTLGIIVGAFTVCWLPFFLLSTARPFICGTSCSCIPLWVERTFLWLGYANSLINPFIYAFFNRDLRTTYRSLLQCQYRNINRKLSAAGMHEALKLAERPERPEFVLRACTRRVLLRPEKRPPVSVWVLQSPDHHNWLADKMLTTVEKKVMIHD

[8] = target: 5-hydroxytryptamine receptor 1B (Rattus norvegicus, UniProt P28564); test: Displacement of [125I]-iodocyanopindolol from rat 5HT1B receptor
Chain of 5-hydroxytryptamine receptor 1B (P28564 whole entry): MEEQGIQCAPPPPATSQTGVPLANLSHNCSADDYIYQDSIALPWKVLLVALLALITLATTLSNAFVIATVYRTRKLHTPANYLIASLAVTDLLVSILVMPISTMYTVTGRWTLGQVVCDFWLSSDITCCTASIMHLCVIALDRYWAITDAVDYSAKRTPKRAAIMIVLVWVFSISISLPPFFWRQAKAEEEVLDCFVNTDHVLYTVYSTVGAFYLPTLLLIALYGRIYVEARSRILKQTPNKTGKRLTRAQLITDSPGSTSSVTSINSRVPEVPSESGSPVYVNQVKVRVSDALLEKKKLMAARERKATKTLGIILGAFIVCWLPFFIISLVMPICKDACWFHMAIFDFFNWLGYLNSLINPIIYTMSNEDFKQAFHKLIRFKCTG

[9] = target: T3, 5-hydroxytryptamine receptor 6; test: Partial agonist activity at human 5HT6 receptor expressed in BHK cells assessed as stimulation of cAMP production after 45 minutes relative to control; type: functional, cell-based
How it was run: (§1)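 BHK cells stably transfected with the human 5-HT6 receptor, grown in MEM-α with 10% dialysed heat-inactivated FCS at 37 °C under 5% CO2. Cells were detached with 5 mM EDTA in PBS, seeded at 10,000 cells/well and left to adhere ≥12 h. They were then washed and placed in serum-free MEM-α, exposed to compound for 45 min, washed with PBS, and intracellular cAMP measured by enzyme immunoassay.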

[10] = target: T3, 5-hydroxytryptamine receptor 6; test: Partial agonist activity at human 5HT6 receptor expressed in BHK cells assessed as stimulation of cAMP production after 45 minutes; type: functional, cell-based; how it was run: as §1
[11] = target: T3, 5-hydroxytryptamine receptor 6; test: Agonist activity at human 5HT6 receptor expressed in BHK cells assessed as stimulation of cAMP production after 45 minutes; type: functional, cell-based; how it was run: as §1
[12] = target: T3, 5-hydroxytryptamine receptor 6; test: Agonist activity at human 5HT6 receptor expressed in BHK cells assessed as stimulation of cAMP production after 45 minutes relative to control; type: functional, cell-based; how it was run: as §1
[13] = Displacement of [3H]-GR65630 from 5HT3 receptor in rat/mouse NG108 cells; type: cell-based
[14] = target: 5-hydroxytryptamine receptor 4 (Cavia porcellus, UniProt O70528); test: Displacement of [3H]-GR113808 from guinea pig 5HT4 receptor
Chain of 5-hydroxytryptamine receptor 4 (O70528 whole entry): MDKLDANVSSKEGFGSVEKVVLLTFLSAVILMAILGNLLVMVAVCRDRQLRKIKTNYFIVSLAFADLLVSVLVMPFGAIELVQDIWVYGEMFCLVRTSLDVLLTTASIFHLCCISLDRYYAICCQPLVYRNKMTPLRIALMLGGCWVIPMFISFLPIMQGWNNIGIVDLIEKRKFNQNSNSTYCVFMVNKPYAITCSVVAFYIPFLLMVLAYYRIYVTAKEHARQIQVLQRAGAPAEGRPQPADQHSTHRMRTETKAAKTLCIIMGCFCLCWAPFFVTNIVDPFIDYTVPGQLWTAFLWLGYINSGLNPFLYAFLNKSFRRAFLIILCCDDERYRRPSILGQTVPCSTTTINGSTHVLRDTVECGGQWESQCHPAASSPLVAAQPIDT

[15] = target: T3, 5-hydroxytryptamine receptor 6; test: Displacement of [3H]LSD from human 5HT6 receptor expressed in CHO cell membranes after 1 hr by liquid scintillation counting analysis
[16] = target: T3, 5-hydroxytryptamine receptor 6; test: Antagonist activity at human 5HT6 receptor expressed in human HeLa cells assessed as inhibition of 5HT-induced cAMP accumulation relative to control; type: functional, cell-based; set-up: scale not given: the % may be the effect or the level left

Chain of Sodium-dependent serotonin transporter (P31652 whole entry): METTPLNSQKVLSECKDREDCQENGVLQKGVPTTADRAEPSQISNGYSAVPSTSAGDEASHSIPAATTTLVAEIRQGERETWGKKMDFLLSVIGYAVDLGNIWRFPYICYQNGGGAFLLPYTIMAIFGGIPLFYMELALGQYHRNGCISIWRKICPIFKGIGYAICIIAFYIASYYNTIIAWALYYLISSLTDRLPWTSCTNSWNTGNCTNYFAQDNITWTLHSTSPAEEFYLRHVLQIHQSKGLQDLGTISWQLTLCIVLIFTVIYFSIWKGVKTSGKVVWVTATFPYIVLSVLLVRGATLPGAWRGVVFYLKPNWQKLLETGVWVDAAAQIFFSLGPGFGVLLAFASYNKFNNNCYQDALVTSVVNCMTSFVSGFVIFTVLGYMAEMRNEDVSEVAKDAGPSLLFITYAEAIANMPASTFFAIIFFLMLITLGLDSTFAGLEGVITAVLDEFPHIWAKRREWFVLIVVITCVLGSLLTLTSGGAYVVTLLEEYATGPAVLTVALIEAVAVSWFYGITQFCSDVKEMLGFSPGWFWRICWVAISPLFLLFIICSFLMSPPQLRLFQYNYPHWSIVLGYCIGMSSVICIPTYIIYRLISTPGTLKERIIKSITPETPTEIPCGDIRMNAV

Row | SMILES | IC50 [1] [nM] | IC50 [2] [nM] | IC50 [3] [nM] | IC50 [4] [nM] | IC50 [5] [nM] | IC50 [6] [nM] | IC50 [7] [nM] | IC50 [8] [nM] | Activity [9] [%] | EC50 [10] [nM] | other results
1 | Cc1[nH]c2ccc(-c3ccsc3)cc2c1C1=CCNCC1 | > 1000 | 33 | > 1000 | > 1000 | 700 | > 1000 | 690 | 12 |  |  | 
2 | CSc1ccc2[nH]c(C)c(C3=CCNCC3)c2c1 |  |  |  |  | 20 |  |  |  | 58 | 6.6 | 
3 | Cc1[nH]c2ccc(F)cc2c1C1=CCNCC1 | 1900 | 160 | 700 | > 1000 | 30 | 950 | 3100 | 200 |  |  | EC50 [11]: 5.3 nM; Activity [12]: 100%
4 | C1=C(c2c(-c3ccccc3)[nH]c3ccccc23)CCNC1 |  | > 1000 | 100 | > 1000 |  | 50 |  | > 1000 |  |  | IC50 [13]: 270 nM
5 | Cc1[nH]c2ccccc2c1C1=CCNCC1 | > 1000 | 1200 | 2900 | 5700 | 200 | 1500 | > 1000 | 890 | 78 | 1100 | IC50 [14]: 1000 nM; IC50 [13]: 2300 nM
6 | Cc1[nH]c2ccc(NS(=O)(=O)c3ccccc3)cc2c1C1=CCNCC1 |  |  |  |  |  |  |  |  | 60 | 21 | IC50 [15]: 29 nM
7 | CCn1c(C)c(C2=CCNCC2)c2cc(Cl)ccc21 |  |  |  |  | 100 |  |  |  |  |  | 
8 | Cc1c(C2=CCNCC2)c2cc(Cl)ccc2n1C |  |  |  |  | 40 |  |  |  |  |  | 
9 | N#Cc1ccc2[nH]cc(C3=CCNCC3)c2c1 |  |  |  |  | 20 |  |  |  | 44 | 130 | 
10 | Cc1[nH]c2ccc(OS(=O)(=O)C(F)(F)F)cc2c1C1=CCNCC1 | > 1000 | 35 | 990 | > 1000 | 50 | > 1000 | 1800 | 29 | 65 | 32 | 
11 | CCCn1c(C)c(C2=CCNCC2)c2cc(Cl)ccc21 |  |  |  |  | 80 |  |  |  |  |  | 
12 | Cc1[nH]c2ccc([N+](=O)[O-])cc2c1C1=CCNCC1 | > 1000 | 310 | > 1000 | 890 | 10 | 1000 | > 1000 | 570 | 28 | 32 | 
13 | COc1ccc2[nH]cc(C3=CCNCC3)c2c1 [RU-24969] |  | 20 |  |  |  |  |  | 6 |  |  | IC50 [13]: > 1000 nM
14 | Cc1c(C2=CCNCC2)c2cc(Cl)ccc2n1S(=O)(=O)c1ccccc1 |  |  |  |  |  |  |  |  |  |  | Activity [16]: 0%; IC50 [15]: 2 nM
15 | Cc1[nH]c2ccc(Oc3ccccc3[N+](=O)[O-])cc2c1C1=CCNCC1 |  |  |  |  | 9 |  |  |  |  |  | 
16 | Cc1[nH]c2ccc(OC(C)C)cc2c1C1=CCNCC1 |  |  |  |  | 100 |  |  |  |  |  | 
17 | Cc1[nH]c2ccc(Br)cc2c1C1=CCNCC1 | 4800 | 130 | 420 | 660 | 10 | 400 | 480 | 75 |  |  | EC50 [11]: 2.7 nM; Activity [12]: 100%
18 | Cc1[nH]c2ccc(-c3ccccc3)cc2c1C1=CCNCC1 | > 1000 | 390 | > 1000 | > 1000 | 1000 | > 1000 | 3700 | 140 |  |  | 
